# Compound activity (PubChem BioAssay)
# ATG4B inhibitor = ATG4B protease inhibitors, primary screen, biochemical, fluorescence, uHTS | ATG4B cleavage of LC3-PLA2, NBD-HPC fluorescence, 1 h | 340,000 tested, 0.51% active | inhibition, % at 8.33 µM; in the data active means inhibition above about 40%
# Target sequence (Q9Y4P1 whole entry, looked up): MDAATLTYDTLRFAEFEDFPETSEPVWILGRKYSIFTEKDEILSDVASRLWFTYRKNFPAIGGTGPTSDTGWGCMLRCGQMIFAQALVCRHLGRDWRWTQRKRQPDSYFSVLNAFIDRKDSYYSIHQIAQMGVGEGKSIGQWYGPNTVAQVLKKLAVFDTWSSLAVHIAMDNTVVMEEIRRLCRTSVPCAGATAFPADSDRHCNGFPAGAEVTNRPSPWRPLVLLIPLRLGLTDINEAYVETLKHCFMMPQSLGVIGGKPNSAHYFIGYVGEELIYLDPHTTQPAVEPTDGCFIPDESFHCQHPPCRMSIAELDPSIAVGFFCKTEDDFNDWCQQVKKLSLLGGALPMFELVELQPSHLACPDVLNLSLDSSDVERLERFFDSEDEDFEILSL
# MC4R antag cAMP = MC4R antagonists of cAMP signaling, primary screen, cell-based, TR-FRET, antagonist arm of biased-ligand search; MC4R-expressing cells, MTII-stimulated cAMP, LANCE TR-FRET; 360,000 tested, 0.48% active; inhibition, % at 6.5 µM; AID 540295, 2011; Melanocortin receptor 4 (Homo sapiens), P32245;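 active means inhibition above its plate's cutoff, the mean of tested wells on that plate plus 3 SD, cut at about 29% in these data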;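 further: 0% = Melanotan II alone and 100% = Melanotan II plus saturating MCL0020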
#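 material = U2OS cells stably expressing human melanocortin 4 receptor (MC4R) | also added = Melanotan II challenge | dosing = single nominal compound dose of 6.5 µM | detection = TR-FRET with Eu-cAMP and labeled anti-cAMP, 671 nm | replication = singlicate | timing = compound 30 min, challenge 1 h, detection 1 h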
# MPTP block = mitochondrial permeability transition pore inhibitors, primary screen, biochemical, isolated mouse mitochondria, absorbance; Ca2+ swelling absorbance, 30 min; inhibition, % at 10 µM; 360,000 tested, 1.4% active;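 active means inhibition of 50% or more, scaled per plate between neutral and stimulator controls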;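 further: 0% = DMSO wells given calcium and 100% = 1 mM EGTA wells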
# MC4R barr agon = MC4R agonists recruiting beta-arrestin, primary screen, cell-based, luminescence, agonist arm of biased-ligand search | 360,000 tested, 0.98% active | activation, % at 8.9 µM | Melanocortin receptor 4 (Homo sapiens), P32245 | U2OS MC4R beta-arrestin complementation; percent of melanotan II response, DMSO zero;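 active means activation above a per-plate cutoff, the mean activation of sample wells on that plate plus 3 SD, cut at about 8% in these data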
# SMARCA2 act = SMARCA2 (BRM) function activators, primary screen, cell-based, luminescence, high throughput; MG213 cells, MMTV-luciferase reporter, dexamethasone, overnight; activation, % at 9.1 µM; 370,000 tested, 1% active; in the data active means activation above about 7.8%;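 further: 0% = vehicle wells and 100% = reference activator wells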
# MC4R barr ag = MC4R beta-arrestin agonists, retest, confirmation, cell-based, luminescence, U2OS. 2,400 tested, 31% active. activation, % at 8.9 µM. shares compounds with MC4R barr agon. U2OS MC4R beta-arrestin recruitment; scaled DMSO 0%, Melanotan II 100%;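 active means mean activation across replicates above the hit cutoff set in the earlier primary screen, cut at about 8% in these data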
# MOR-DOR barr ag = agonists of MOR-DOR heterodimerization, counter-screen for MC4R biased agonist project, cell-based, luminescence; shares compounds with MC4R barr agon; 2,400 tested, 5.8% active; activation, % at 9.2 µM; U2OS PathHunter beta-arrestin, beta-gal luminescence; percent of deltorphin B response, DMSO zero; AID 602194, 2012;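 active means mean activation across replicates exceeds the hit threshold derived in the earlier primary screen, cut at about 18% in these data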;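 further: 100% = deltorphin B at 0.9 µM final and 0% = DMSO alone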
# * marks the source's active call; other numbers are inactive results; · = no result given. This is a sample that favours compounds with a hit; in the whole collection about 4.1% have one here.
SMILES,ATG4B inhibitor,MC4R antag cAMP,MPTP block,MC4R barr agon,SMARCA2 act,MC4R barr ag,MOR-DOR barr ag
O=C(Oc1ccc2ccccc2c1Cl)N1CCCC1,3.3,2.9,-0.1,-0.1,6.6,·,·
C=CCOc1ccc(/C=C/C(=O)OCC(=O)NCc2cccc(OC)c2)cc1,3.2,3.2,-0.2,28.2*,-0.9,1.9,5.5
O=C(Nc1ccc2c(c1)Cc1ccccc1-2)c1cc2ccccc2o1,4.2,3.6,0.4,12.7*,1.4,-1.2,2.5
C#CCn1c(=NC(=O)c2ccco2)sc2cccc(Cl)c21,6.2,-7.8,1.0,33.2*,0.6,5.0,11.0
Nc1nc(-c2cc(O)ccc2[N+](=O)[O-])cc(-c2ccccc2)c1[N+](=O)[O-],0.0,-16.6,1.1,11.1*,1.8,1.1,3.5
COc1ccc(-c2noc(CSc3nc(-c4ccccc4)cc(=O)[nH]3)n2)cc1OC,4.9,1.4,-2.2,-1.1,2.8,·,·
COc1ccccc1OCC(=O)Nc1cccc(-c2nc3ccccc3o2)c1,-2.8,8.7,1.3,15.3*,-0.9,5.4,3.2
NC(COCc1ccccc1)c1csc(Nc2nncc3ccccc23)n1 (centres undefined),·,0.5,4.2,5.7,-2.5,·,·
O=C(Nc1ccn(Cc2c(F)c(F)cc(F)c2F)n1)c1ccc(COc2cc(Cl)ccc2Cl)o1,15.8,8.3,-2.0,11.3*,-3.3,2.5,2.6
O=C(CN(Cc1ccccc1)C(=O)CNS(=O)(=O)c1ccccc1)NCC1CCCO1 (centres undefined),-7.0,1.6,-0.1,-1.1,-1.0,·,·
CCOC(=O)c1c(N)c2cc([N+](=O)[O-])ccc2n1C,-8.4,-14.6,0.9,15.7*,-3.8,5.3,4.8
CCOc1ccc(-c2nnc(-c3ccc(OC)cc3)o2)cc1,-1.9,3.5,-0.8,30.8*,0.4,1.1,4.7
CC(C)N1Cc2nnn(Cc3ccccc3)c2-c2ccccc2S1(=O)=O,·,·,·,·,7.2,·,·
CCC(C(=O)Nc1c(C)cccc1C)n1c(-c2ccc(=O)[nH]c2)nc2ccccc21 (centres undefined),·,·,0.1,·,0.5,·,·
O=C(/C=C(\Nc1ccc(Br)c(F)c1)c1ccccc1)c1ccccc1,·,·,·,·,2.9,·,·
CCN(C(=O)c1cc2c(=O)[nH]c3ccc(C)cc3c2s1)c1ccc(F)cc1,1.1,8.7,1.6,11.9*,-2.8,1.7,6.3
CC(C)CCNC(=O)CN(CC1CCCO1)C(=O)CCC(=O)Nc1nccs1 (centres undefined),-1.5,-3.5,0.4,1.1,0.3,·,·
O=C(OCc1cn(Cc2cccc(Cl)c2)nn1)N1CCOCC1,·,·,·,·,-0.7,·,·
O=C(Nc1nccs1)c1ccc(COc2c(F)c(F)cc(F)c2F)cc1,-4.1,14.9,2.4,11.1*,1.7,6.2,5.0
COc1cc(-n2c(C)nc3cc(C(=O)N4CCCCC4)ccc32)cc(OC)c1OC,·,·,·,·,-3.7,·,·
Cc1csc2nc(O)c(C(=O)NCCC3=CCCCC3)c(=O)n12,-3.1,-3.8,-0.2,14.3*,-0.7,-0.9,2.9
CC(=O)N1c2cc(S(=O)(=O)Nc3c(C)n(C)n(-c4ccccc4)c3=O)c(Br)cc2CC1C (centres undefined),·,·,·,·,-3.6,·,·
C=CCN(CC#CC1=CCCCC1)Cc1ccccc1,·,·,·,·,7.0,·,·
COc1cccc(C(=O)Nc2nnc(-c3ccccc3)s2)c1,-10.7,-3.9,0.6,12.9*,3.7,2.1,0.9
O=[N+]([O-])c1cccc(-c2csc(N/N=C/c3cccc(O)c3)n2)c1,7.1,-1.0,0.9,11.1*,-0.2,9.8*,8.6
SMILES,ATG4B inhibitor,MC4R antag cAMP,MPTP block,MC4R barr agon,SMARCA2 act,MC4R barr ag,MOR-DOR barr ag
O=C(N/N=C\c1cccnc1)c1ccccc1O,0.4,12.5,-0.7,0.2,5.0,·,·
N/C(=N\c1nc(CSc2nc3ccccc3s2)cc(=O)[nH]1)Nc1ccc(F)cc1,-2.9,1.6,11.8,11.7*,2.4,1.4,3.4
C/C(C=NNC(=O)CSc1nnc(-c2ccccc2)n1-c1ccc(C)cc1)=C\c1ccco1,·,·,·,·,2.3,·,·
O=C(NCc1ccco1)C1CCCN(S(=O)(=O)c2cccs2)C1 (centres undefined),·,·,·,·,-0.3,·,·
O=C(O)Cc1cn(-c2ccccc2)nc1-c1ccccc1,0.7,3.1,2.7,-0.9,-3.1,·,·
COc1ccc(C(NC(=O)C2CCN(CCOc3ccc(Cl)cc3Cl)CC2)c2cccs2)cc1 (centres undefined),·,4.8,8.5,110.7*,-2.9,32.5*,11.1
O=S1(=O)c2c(cccc2N2CCSCC2)Oc2ccccc2CN1Cc1cn(Cc2cccc(C(F)(F)F)c2)nn1,·,·,·,·,-5.4,·,·
CN(CCOc1ccc(Cl)cc1)C(=O)CNS(=O)(=O)c1ccc(N(C)C)c([N+](=O)[O-])c1,-4.5,8.9,-3.6,-0.9,-1.2,·,·
COc1cccc(-c2cnc3c(NC=O)cc(-c4ccc(N(C)C)cc4)cn23)c1,·,-5.1,1.4,14.6*,-1.7,7.8,2.5
CSc1ccc(C(=O)NC2CCSc3ccccc32)cc1 (centres undefined),3.8,-4.2,-0.6,21.1*,-0.3,3.1,5.5
COc1cc(NC(=O)C2CCN(c3nnc(-n4cccc4)s3)CC2)cc(OC)c1,·,·,·,·,-3.5,·,·
O=C(CSc1nc2ccccc2n1CC(=O)N1CCOCC1)N1CCCC1,2.1,-0.3,-0.1,0.2,-3.2,·,·
CS(=O)(=O)Nc1ccccc1C(=O)Nc1cccc(Cl)c1,-1.2,3.3,27.8,-1.8,-4.7,·,·
CCOc1ccc(Cn2c3ccc(OC)cc3c3nc4ccccc4nc32)cc1,-5.6,-2.3,0.7,29.6*,-3.2,37.6*,14.7
COc1ccc(-c2cnc3c(NC(C)=O)cc(-c4ccc(S(C)(=O)=O)cc4)cn23)cc1OC,·,5.2,0.5,10.8*,-3.0,9.8*,2.9
CCOC(=O)[C@]12CCCC3=C1N(CCC3)C(=O)[C@@H](CC(=O)N1CCN(C(=O)C3CC3)CC1)C2,·,·,·,·,-3.1,·,·
Cc1[nH]nc2nc(SCC(=O)NC3CCCCC3)n(-c3ccc(Br)cc3)c(=N)c12,1.1,19.8,-0.8,16.6*,-2.4,7.6,23.1*
